Source: ChEMBL document CHEMBL1131624, “Inhibitors of acyl-CoA:cholesterol O-acyltransferase. 2. Identification and structure-activity relationships of a novel series of N-alkyl-N-(heteroaryl-substituted benzyl)-N'-arylureas” (J Med Chem, 1998)
Calls of active or inactive are those of the source. The calls are words filed in the database; no cut-off is given here.

Legend:
O-acyltransferase = O-acyltransferase (Oryctolagus cuniculus, UniProt G1SFD9); test: In vitro inhibitory activity against Acyl coenzyme A:cholesterol acyltransferase (ACAT) in rabbit intestinal microsomes; parameters: species or system Intestine
In short: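 Enzyme source was mucosal microsomes from small intestine of cholesterol-fed rabbits, incubated with [1-¹⁴C]oleoyl-CoA (Heider method, minor modifications).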

Rattus norvegicus [1] = organism: Rattus norvegicus; test: Effective dose to reduce plasma total cholesterol level by 50% of the control in cholesterol fed rats; assay type: functional
In short: (§1)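 Cholesterol-fed rats given compound orally as a dietary admixture in a cholesterol-enriched diet. Plasma total cholesterol compared with control and reported as percent reduction at the dose, or as ED50, the dose reducing plasma total cholesterol by 50% of the control value.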

[2] = biological target: T1, Sterol O-acyltransferase, Soat (Rattus norvegicus) (UniProt Q7TQM4+O70536); test: Percentage reduction in total cholesterol level at <1 mg/kg; assay type: functional, organism-based; in short: as §1
[3] = biological target: T1, Sterol O-acyltransferase, Soat (Rattus norvegicus); test: Effective dose to reduce plasma total cholesterol level by 50% of the control value in cholesterol fed rats; assay type: functional; in short: as §1
Rattus norvegicus [4] = test: Compound was evaluated for percent reduction in total cholesterol level at >0.32 mg/kg; Inactive; assay type: functional, organism-based; in short: as §1
Rattus norvegicus [5] = test: Compound was evaluated for percent reduction in total cholesterol level at >0.32 mg/kg; assay type: functional; in short: as §1
Mus musculus = organism: Mus musculus; test: Compound tested for inhibitory activity of foam cell formation in mouse peritoneal macrophages; assay type: functional
In short: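 Mouse peritoneal macrophages from nonstimulated mice, lavaged with PBS, plated 2 × 10⁶ cells/mL, adhered 2 h, then 18 h in 10% FBS-DMEM. Incubated 4 h at 37 °C with 0.2 mmol/L [1-¹⁴C]oleate–BSA, 30 µg/mL acetylated human LDL and compound (0.1% DMSO). Lipids extracted, TLC-separated, and cholesteryl [¹⁴C]oleate counted. Cell protein also measured. IC50 in nM.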

Rattus norvegicus [6] = test: Effective dose to reduce plasma total cholesterol level by 50% of the control in cholesterol fed rats when administered by gavage in PEG400 as a vehicle; assay type: functional; settings: po
In short: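 Rats on a cholesterol diet were dosed orally by gavage with compound in PEG400 vehicle. Plasma total cholesterol measured. ED50 is the dose reducing it by 50% of the control value.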

Rattus norvegicus [7] = test: Compound was evaluated for percent reduction in total cholesterol level at >0.1 mg/kg; Inactive; assay type: functional, organism-based; in short: as §1
Rattus norvegicus [8] = test: Compound was evaluated for percent reduction in total cholesterol level at >1 mg/kg; inactive; assay type: functional, organism-based; in short: as §1

Sequence of O-acyltransferase (G1SFD9 1-524): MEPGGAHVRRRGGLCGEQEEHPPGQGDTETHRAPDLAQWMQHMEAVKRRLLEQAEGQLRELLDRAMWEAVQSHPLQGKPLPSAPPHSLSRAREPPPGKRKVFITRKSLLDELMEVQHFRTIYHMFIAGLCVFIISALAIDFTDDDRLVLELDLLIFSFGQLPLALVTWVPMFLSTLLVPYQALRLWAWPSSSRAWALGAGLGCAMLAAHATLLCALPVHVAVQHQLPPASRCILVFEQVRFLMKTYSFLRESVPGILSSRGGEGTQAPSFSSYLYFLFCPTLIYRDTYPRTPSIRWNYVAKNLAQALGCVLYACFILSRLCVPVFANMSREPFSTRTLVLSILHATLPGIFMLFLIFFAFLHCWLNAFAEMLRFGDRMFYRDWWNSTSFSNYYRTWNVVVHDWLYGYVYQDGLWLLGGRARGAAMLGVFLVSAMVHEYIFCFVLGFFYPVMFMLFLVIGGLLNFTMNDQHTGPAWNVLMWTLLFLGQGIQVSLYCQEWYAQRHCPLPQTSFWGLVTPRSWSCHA

Row | Structure (SMILES) | IC50 (O-acyltransferase) [nM] | ED50 [3] [mg/kg] | other results
1 | Cc1cc(C)c(NC(=O)N(Cc2ccc(-c3ccccc3)cc2)C2CCCCCC2)c(C)c1 | 24 |  | ED50 (Rattus norvegicus [1]): 0.29 mg/kg
2 | Cc1cc(C)c(NC(=O)N(Cc2ccc(-c3ccn(C)n3)cc2)C2CCCCCC2)c(C)c1 | 44 | < 1 | Reduction [2]: 88%; ED50 (Rattus norvegicus [1]): > 0.32 mg/kg; Reduction (Rattus norvegicus [4]): inactive
3 | Cc1cc(C)c(NC(=O)N(Cc2ccc(-c3nnc(C)o3)cc2)C2CCCCCC2)c(C)c1 | 27 | > 0.32 | Reduction (Rattus norvegicus [5]): 37%
4 | O=C(Nc1c(F)cc(F)cc1F)N(Cc1cccc(-c2cc[nH]n2)c1)C1CCCCCC1 | 22 | 0.062 | IC50 (Mus musculus): 580 nM; ED50 (Rattus norvegicus [6]): 0.79 mg/kg
5 | CSc1cc(C)nc(SC)c1NC(=O)N(Cc1ccccc1)Cc1ccc(-c2ccn(C)n2)cc1 | 29 | > 0.32 | Reduction (Rattus norvegicus [7]): inactive
6 | CSc1cc(C)nc(SC)c1NC(=O)N(Cc1cccc(-c2cc[nH]n2)c1)C1CCCCCC1 | 260 | > 0.32 | Reduction (Rattus norvegicus [5]): 24%
7 | Cc1cc(C)c(NC(=O)N(Cc2c[nH]c(-c3ccccc3)n2)C2CCCCCC2)c(C)c1 | 750 | > 1 | Reduction (Rattus norvegicus [8]): inactive
